We go through 29 compounds from ChEMBL document CHEMBL1133679, “Synthesis and cytotoxicity of 4-amino-5-oxopyrido[2,3-d]pyrimidine nucleosides” (J Med Chem, 2000).

Holding throughout (assay type): functional, cell-based
Test [1] is described as follows: Cytotoxicity that caused a 50% reduction in absorbance at 490 nm in human prostate cancer HTB-81 cells using MTS assay. In a few lines: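 DU-145 (HTB-81) prostate cancer cells were grown in MEM with 10% fetal bovine serum and 2 mM L-glutamine. They were plated at 4×10^3 per well and treated at 0.78–100 μM from 100 mM DMSO stocks diluted in medium, with a 1% DMSO control. MTS read at 490 nm after 72 h. EC50 is the 50% absorbance drop versus untreated cells.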

Test [2] in a line: Cytotoxicity that caused a 50% reduction in absorbance at 490 nm in normal human fibroblast (NHF) cells using MTS assay. In a few lines: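 Normal human dermal fibroblasts were cultivated in FGM medium and seeded at 4×10^3 cells per well. Exposure was 0.78–100 μM, diluted in medium from 100 mM DMSO stocks, with a 1% DMSO control. Formazan absorbance at 490 nm was measured by MTS after 72 h. EC50 is the concentration halving absorbance relative to untreated cells.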
(Tetrazolium assays rely on reduction of a dye to a coloured formazan, in cell work by metabolically active cells.)

Another test deals with B16. In words: Cytotoxicity that caused a 50% reduction in absorbance at 490 nm in B16 mouse melanoma cells using MTS assay. In a few lines:
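Compounds taken from 100 mM DMSO stocks and diluted in culture medium. Cells seeded at 4×10^3 per well and exposed to 0.78–100 μM. A 1% DMSO control was run in parallel. MTS reagent added after 72 h and formazan read at 490 nm. EC50 is the concentration giving 50% absorbance reduction versus untreated cells.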

Structures are written as SMILES.

As to `Nc1ncnc2nccc(O)c12`, the EC50 – broadly, the concentration that produces a half-maximal response – is greater than 100 µM in test [1] (Homo sapiens, HTB-81); greater than 100 µM in test [2] (Homo sapiens); greater than 100 µM in the test with B16 (Mus musculus, B16).

For `C[C@@]1(O)[C@@H](CO)OC(n2ccc(=O)c3c(N)ncnc32)[C@@H]1O` (stereo partly specified), the EC50 in test [1] (Homo sapiens, HTB-81) came to 4.44 µM; in test [2] (Homo sapiens), 10.4 µM; in the test with B16 (Mus musculus, B16), 31.6 µM.

Take `N#Cc1cn([C@@H]2O[C@H](CO)[C@@H](O)[C@H]2O)c2ncnc(N)c12` [TOYOCAMYCIN]: the EC50 turned out to be 0.012 µM in test [1] (Homo sapiens, HTB-81); 0.004 µM in test [2] (Homo sapiens); 0.005 µM in the test on B16 (Mus musculus, B16).

Turning to `Nc1ncnc2c1c(=O)ccn2[C@H]1C[C@@H](O)[C@@H](CO)O1`, the concentration for a half-maximal effect (EC50) was determined as 26.6 µM in test [1] (Homo sapiens, HTB-81); 38.9 µM in test [2] (Homo sapiens); 68.9 µM in the test with B16 (Mus musculus, B16).

In the case of `CC[C@]1(CO)OC(n2ccc(=O)c3c(N)ncnc32)[C@H](O)[C@@H]1O` (stereo partly specified), the concentration for a half-maximal effect (EC50) in test [1] (Homo sapiens, HTB-81) was 36.7 µM; in test [2] (Homo sapiens), 65.1 µM; in the test on B16 (Mus musculus, B16), 96 µM.

Turning to `C[C@]1(O)C(n2ccc(=O)c3c(N)ncnc32)O[C@H](CO)[C@H]1O` (stereo partly specified), the EC50 in test [1] (Homo sapiens, HTB-81) was 46.7 µM; in test [2] (Homo sapiens), greater than 100 µM; in the test on B16 (Mus musculus, B16), 85.5 µM.

In the case of `C=C1[C@@H](O)[C@H](n2ccc(=O)c3c(N)ncnc32)O[C@@H]1CO`, the EC50 in test [1] (Homo sapiens, HTB-81) came to 31.1 µM; in test [2] (Homo sapiens) it was 41.1 µM; in the test with B16 (Mus musculus, B16) it was 60.5 µM.

Consider `Nc1ncnc2c1c(=O)ccn2C1O[C@H](CO)[C@@H](O)[C@@H]1O` (stereo partly specified), for which the concentration giving a half-maximal response (EC50) turned out to be 21.9 µM in test [1] (Homo sapiens, HTB-81); 23.2 µM in test [2] (Homo sapiens); 33.2 µM with B16 (Mus musculus, B16).

Consider `C[C@]1(CO)OC(n2ccc(=O)c3c(N)ncnc32)[C@H](O)[C@@H]1O` (stereo partly specified), for which the EC50 is 19.7 µM in test [1] (Homo sapiens, HTB-81); 29.9 µM in test [2] (Homo sapiens); 55.5 µM with B16 (Mus musculus, B16).

As to `Nc1ncnc2c1c(=O)ccn2[C@@H]1OC(CO)(CO)[C@@H](O)[C@H]1O`, the EC50 was greater than 100 µM in test [1] (Homo sapiens, HTB-81); greater than 100 µM in test [2] (Homo sapiens); greater than 100 µM in the test with B16 (Mus musculus, B16).

In the case of `CCC[C@@H](O)[C@H]1OC(n2ccc(=O)c3c(N)ncnc32)[C@H](O)[C@@H]1O` (stereo partly specified), the EC50 in test [1] (Homo sapiens, HTB-81) is 20.4 µM; in test [2] (Homo sapiens) it was 41.1 µM; with B16 (Mus musculus, B16), 51.6 µM.

As to `CC[C@@H](O)[C@H]1O[C@@H](n2ccc(=O)c3c(N)ncnc32)[C@H](O)[C@@H]1O.CC[C@H](O)[C@H]1O[C@@H](n2ccc(=O)c3c(N)ncnc32)[C@H](O)[C@@H]1O` (mixture of isomers), the EC50 is 17.3 µM in test [1] (Homo sapiens, HTB-81); 18.9 µM in test [2] (Homo sapiens); 16.3 µM in the test with B16 (Mus musculus, B16).

For `Nc1ncnc2c1c(=O)ccn2[C@H]1C[C@H](O)[C@@H](CO)O1`, the EC50 was 3.9 µM in test [1] (Homo sapiens, HTB-81); 5 µM in test [2] (Homo sapiens); 11.3 µM in the test on B16 (Mus musculus, B16).

Take `C#C[C@@H](O)[C@H]1O[C@@H](n2ccc(=O)c3c(N)ncnc32)[C@H](O)[C@@H]1O.C#C[C@H](O)[C@H]1O[C@@H](n2ccc(=O)c3c(N)ncnc32)[C@H](O)[C@@H]1O` (mixture of isomers): the EC50 is 6.1 µM in test [1] (Homo sapiens, HTB-81); 15.3 µM in test [2] (Homo sapiens); 17.2 µM in the test on B16 (Mus musculus, B16).

`C[C@@H](O)[C@H]1O[C@@H](n2ccc(=O)c3c(N)ncnc32)[C@H](O)[C@@H]1O.C[C@H](O)[C@H]1O[C@@H](n2ccc(=O)c3c(N)ncnc32)[C@H](O)[C@@H]1O`: the EC50 in test [1] (Homo sapiens, HTB-81) was 10 µM; in test [2] (Homo sapiens), 16.5 µM; in the test on B16 (Mus musculus, B16) it was 18.3 µM.

As to `Nc1ncnc2c1c(=O)ccn2C1O[C@H](CO)[C@H](O)[C@H]1O` (stereo partly specified), the EC50 turned out to be 0.73 µM in test [1] (Homo sapiens, HTB-81); 20.7 µM in test [2] (Homo sapiens); 5.9 µM in the test with B16 (Mus musculus, B16).

Consider `C#C[C@@]1(O)[C@@H](CO)OC(n2ccc(=O)c3c(N)ncnc32)[C@@H]1O` (stereo partly specified), for which the EC50 in test [1] (Homo sapiens, HTB-81) is 0.68 µM; in test [2] (Homo sapiens), 6.45 µM; in the test on B16 (Mus musculus, B16) it was 2.48 µM.

For `Nc1ncnc2c1c(=O)ccn2[C@@H]1O[C@H](CO)[C@@H](O)[C@H]1O` (stereo in doubt; 1b-L), the EC50 (in test [1] (htb-81); in test [2]; in the test on B16 (b16)) was greater than 100 µM each time.

Consider `C#C[C@]1(O)[C@@H](CO)OC(n2ccc(=O)c3c(N)ncnc32)[C@@H]1O` (stereo partly specified), for which the EC50 is greater than 100 µM in test [1] (Homo sapiens, HTB-81); greater than 100 µM in test [2] (Homo sapiens); greater than 100 µM in the test with B16 (Mus musculus, B16).

Turning to `N=c1ncn(C2OC(CO)[C@@H](O)[C@@H]2O)c2nccc(O)c12` (stereo partly specified), the EC50 in test [1] (Homo sapiens, HTB-81) is greater than 100 µM; in test [2] (Homo sapiens), greater than 100 µM; in the test with B16 (Mus musculus, B16), greater than 100 µM.

Consider `C#C[C@]1(O)C(n2ccc(=O)c3c(N)ncnc32)O[C@H](CO)[C@H]1O` (stereo partly specified), for which the EC50 in test [1] (Homo sapiens, HTB-81) is 29.3 µM; in test [2] (Homo sapiens), 65.1 µM; in the test on B16 (Mus musculus, B16), 81 µM.

`COc1cccc2c1C(=O)c1c(O)c3c(c(O)c1C2=O)C[C@@](O)(C(C)=O)C[C@@H]3O[C@H]1C[C@H](N)[C@H](O)[C@H](C)O1` [DAUNORUBICIN]: the EC50 turned out to be 0.058 µM in test [1] (Homo sapiens, HTB-81); 0.22 µM in test [2] (Homo sapiens); 0.16 µM in the test on B16 (Mus musculus, B16).

Regarding `N=c1ncn(C2O[C@H](CO)[C@@H](O)[C@H]2O)c2nccc(O)c12` (stereo partly specified), the EC50 in test [1] (Homo sapiens, HTB-81) was determined as 7.3 µM; in test [2] (Homo sapiens), 7.3 µM.

In the case of `C=CC[C@@H](O)[C@H]1OC(n2ccc(=O)c3c(N)ncnc32)[C@H](O)[C@@H]1O` (stereo partly specified), the concentration for a half-maximal effect (EC50) in test [1] (Homo sapiens, HTB-81) came to 35.3 µM; in test [2] (Homo sapiens), 72 µM; with B16 (Mus musculus, B16), 66.3 µM.

As to `C=C[C@]1(CO)OC(n2ccc(=O)c3c(N)ncnc32)[C@H](O)[C@@H]1O` (stereo partly specified), the EC50 in test [1] (Homo sapiens, HTB-81) stood at 34.2 µM; in test [2] (Homo sapiens), 76.8 µM; in the test on B16 (Mus musculus, B16) it was 99.7 µM.

On to `C=C1[C@H](n2ccc(=O)c3c(N)ncnc32)O[C@H](CO)[C@H]1O`, for which the EC50 in test [1] (Homo sapiens, HTB-81) is greater than 100 µM; in test [2] (Homo sapiens), greater than 100 µM; with B16 (Mus musculus, B16), greater than 100 µM.

Regarding `Nc1ncnc2c1c(=O)ccn2C1CCC(CO)O1` (stereo unspecified), the EC50 in test [1] (Homo sapiens, HTB-81) was found to be 43.3 µM; in test [2] (Homo sapiens) it was 60.5 µM; in the test on B16 (Mus musculus, B16) it was 47.1 µM.

As to `Nc1ncnc2c1c(=O)ccn2[C@@H]1O[C@H](CO)[C@@H](O)[C@H]1O` (stereo in doubt; 1b), the EC50 in test [1] (htb-81) worked out at 0.06 µM; in test [2], 0.08 µM; with B16 (b16) it was 0.06 µM.

For the compound `Nc1ncnc2c1c(=O)ccn2[C@@H]1O[C@H](CO)C[C@H]1O`, the EC50 was 2.6 µM in test [1] (Homo sapiens, HTB-81); 9.5 µM in test [2] (Homo sapiens); 19 µM in the test with B16 (Mus musculus, B16).
